Experimental data from different studies.
Protocols differ between the studies behind these lines.
Target: Mitogen-activated protein kinase kinase kinase 14 (MAP3K14, Homo sapiens, UniProt Q99558)

| Compound | test | setting | remaining binding |
| --- | --- | --- | --- |
| O=C(NS(=O)(=O)c1ccc(NCC2CCOCC2)c([N+](=O)[O-])c1)c1ccc(N2CCN(Cc3ccc(C(F)(F)F)cc3-c3ccc(Cl)cc3)CC2)cc1Oc1cnc2[nH]ccc2c1 | cell-free assay, competition with immobilised ligand | 1 µM | 65% |
| Cc1cnc(Nc2ccc(C(=O)N3CCC(N4CCCC4)CC3)cc2)nc1-c1cc2ccccc2s1 | binding, competition with immobilised ligand | 1 µM | 100% |
| O=C(NCC1CCOCC1)c1n[nH]cc1NC(=O)c1c(F)cccc1F | binding, competition with immobilised ligand | 1 µM | 79% |
| O=C(c1ccc(Nc2nccc(-c3cc4ccccc4s3)n2)cc1)N1CCC(N2CCCC2)CC1 | binding, competition with immobilised ligand | 1 µM | 59% |
| CC1CCCN1c1nccc(-c2cnn3ncccc23)n1 (centres unmarked) | binding, competition with immobilised ligand | 1 µM | 100% |
| O=C(NCc1ncc(C(F)(F)F)cc1Cl)c1ccc2c(c1)C1(CCS(=O)(=O)CC1)[C@@H](C1CC1)N2S(=O)(=O)c1ccc(F)cc1 | cell-free assay, competition with immobilised ligand | 1 µM | 71% |
| CN(C)c1ncc(F)c(-c2cnn3ncccc23)n1 | binding, competition with immobilised ligand | 1 µM | 75% |
| CN(c1ccnc(CNc2nc(Nc3ccc4c(c3)CC(=O)N4)ncc2C(F)(F)F)n1)S(C)(=O)=O | cell-free assay, competition with immobilised ligand | 1 µM | 65% |
| N[C@H]1CCN(c2nccc(-c3cnn4ncccc34)n2)C1 | binding, competition with immobilised ligand | 1 µM | 100% |
| O=C(NCCCN1CCOCC1)c1ccc(Nc2ncc(Cl)c(-c3ccc(Cl)s3)n2)cc1 | binding, competition with immobilised ligand | 1 µM | 49% |
| F[C@@H]1CCN(c2nccc(-c3cnn4ncccc34)n2)C1 | binding | 1 µM | 100% |
| CCCCN(CCCC)C(=O)CN1C[C@H](c2cc(OC)c3c(c2)OCO3)[C@@H](C(=O)O)[C@@H]1CC(C)(C)CCC | cell-free assay, competition with immobilised ligand | 1 µM | 100% |
| CN(c1nccc(-c2cnn3ncccc23)n1)C1CC1 | binding | 1 µM | 100% |
| CNC(=O)[C@@H]1CC[C@@H](n2c(-c3ccc4cnccc4c3)nc3ccc(C(=O)NCc4cccc(C(N)=O)c4)cc32)C1 | binding, competition with immobilised ligand | 1 µM | 100% |
| c1cncc(-c2cccc(Nc3nccc(NC4CCCCC4)n3)c2)c1 | binding, competition with immobilised ligand | 10 µM | 96% |
| COc1cnc(Nc2cccc(S(N)(=O)=O)c2)nc1N1CCN(c2ccccc2)C(=O)C1 | binding, competition with immobilised ligand | 1 µM | 89% |
| CN(C)C(=O)Cn1cc(-c2nc(C3(c4ccc(-c5cnc(N)nc5)cc4)CC3)no2)cn1 | cell-free assay, competition with immobilised ligand | 1 µM | 83% |
| COc1ncc2cc3ccccc3nc2c1C#N | cell-free assay, competition with immobilised ligand | 5 µM | 76% |
| COc1ccnn2ncc(-c3ccnc(N(C)C)n3)c12 | binding | 1 µM | 78% |
| CC(=O)N1CCC(c2ccc(C(=O)NC(=N)N)cc2C(F)(F)F)CC1 | cell-free assay, competition with immobilised ligand | 1 µM | 100% |
